{"source": "ChEMBL document CHEMBL4229344", "about": "(Eur J Med Chem, 2018)", "key": {"[1]": {"target": "Mitogen-activated protein kinase kinase kinase 19 (Homo sapiens) (UniProt Q56UN5)", "experiment": "Binding affinity to wild-type human partial length YSK4 (T1019 to H1328 residues) expressed in mammalian expression system assessed as residual binding level at 1 uM by Kinomescan method relative to control"}, "[2]": {"target": "Serine/threonine-protein kinase 17B (Homo sapiens) (UniProt O94768)", "experiment": "Binding affinity to wild-type human full length DRAK2 (M1 to C372 residues) expressed in bacterial expression system assessed as residual binding level at 1 uM by Kinomescan method relative to control", "procedure,_shortened": "(§1)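 KINOMEscan competition binding against 468 purified kinases/mutants, test compound at 1 µM; residual binding relative to control.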"}, "[3]": {"target": "T1, Platelet-derived growth factor receptor alpha (Homo sapiens, UniProt P16234)", "T1 sequence (P16234 whole entry)": "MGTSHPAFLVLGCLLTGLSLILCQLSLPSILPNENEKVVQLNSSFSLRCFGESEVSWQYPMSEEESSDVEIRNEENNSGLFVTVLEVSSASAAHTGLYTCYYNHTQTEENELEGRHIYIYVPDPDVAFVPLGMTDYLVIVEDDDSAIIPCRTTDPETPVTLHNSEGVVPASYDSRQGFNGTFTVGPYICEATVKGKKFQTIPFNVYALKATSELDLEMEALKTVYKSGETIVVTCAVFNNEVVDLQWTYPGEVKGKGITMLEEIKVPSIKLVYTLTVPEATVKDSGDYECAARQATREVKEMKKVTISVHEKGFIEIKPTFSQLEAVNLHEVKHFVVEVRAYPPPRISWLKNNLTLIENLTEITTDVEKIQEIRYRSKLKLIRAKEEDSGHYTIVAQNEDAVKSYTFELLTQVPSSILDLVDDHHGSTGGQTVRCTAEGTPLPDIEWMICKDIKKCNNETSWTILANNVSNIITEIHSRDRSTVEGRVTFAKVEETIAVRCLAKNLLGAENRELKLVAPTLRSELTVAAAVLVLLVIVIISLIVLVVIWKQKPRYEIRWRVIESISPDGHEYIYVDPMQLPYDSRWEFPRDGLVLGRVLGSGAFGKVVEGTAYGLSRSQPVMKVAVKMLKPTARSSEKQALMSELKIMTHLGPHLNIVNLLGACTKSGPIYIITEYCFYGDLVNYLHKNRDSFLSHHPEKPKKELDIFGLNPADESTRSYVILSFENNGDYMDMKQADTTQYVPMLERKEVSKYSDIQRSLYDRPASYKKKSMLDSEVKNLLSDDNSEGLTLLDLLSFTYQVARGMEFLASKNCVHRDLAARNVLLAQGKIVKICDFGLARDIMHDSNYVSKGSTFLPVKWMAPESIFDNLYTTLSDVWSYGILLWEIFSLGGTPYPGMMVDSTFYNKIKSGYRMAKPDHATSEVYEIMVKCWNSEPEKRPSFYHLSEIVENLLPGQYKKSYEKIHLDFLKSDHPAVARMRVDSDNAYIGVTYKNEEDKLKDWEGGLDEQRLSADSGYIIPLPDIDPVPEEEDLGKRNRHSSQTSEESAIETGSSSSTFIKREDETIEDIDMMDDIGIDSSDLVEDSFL", "experiment": "Inhibition of PDGFRalpha in human EOL-1 cells assessed as decrease in ERK1/2 phosphorylation at T202/Y204 residues up to 300 nM after 2 hrs by Western blot analysis", "format": "cell-based"}, "[4]": {"target": "T1, Platelet-derived growth factor receptor alpha", "experiment": "Inhibition of PDGFRalpha in human EOL-1 cells assessed as decrease in STAT5 phosphorylation at Y694 residue up to 300 nM after 2 hrs by Western blot analysis", "format": "cell-based"}, "[5]": {"target": "Ephrin type-A receptor 4 (Homo sapiens) (UniProt P54764)", "experiment": "Binding affinity to wild-type human partial length EPHA4 (T601 to R897 residues) expressed in bacterial expression system assessed as residual binding level at 1 uM by Kinomescan method relative to control", "procedure,_shortened": "(§2)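 Kinome-wide competition binding screen against a panel of 468 purified kinases/mutants, with the test compound at a single concentration of 1 μM. Read-out is the relative binding activity of each kinase in the presence of compound.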"}, "[6]": {"test_system": "Leucine-rich repeat serine/threonine-protein kinase 2 (Homo sapiens), Q5S007 [G2019S]", "experiment": "Binding affinity to human partial length LRRK2 G2019S mutant (H970 to E2527 residues) expressed in mammalian expression system assessed as residual binding level at 1 uM by Kinomescan method relative to control", "procedure,_shortened": "(§3)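 Kinome-wide single-concentration binding screen (KINOMEscan) at 1 μM against a panel of 468 purified kinases and mutants. Read-out is relative binding of each kinase compared with control. Selectivity across the panel was summarised as an S(10) score.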"}, "[7]": {"target": "Phosphatidylinositol 4-kinase beta (Homo sapiens) (UniProt Q9UBF8)", "experiment": "Binding affinity to wild-type human full length PIK4CB (M1 to M828 residues) expressed in mammalian expression system assessed as residual binding level at 1 uM by Kinomescan method relative to control", "procedure,_shortened": "(§4)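 Single-concentration KINOMEscan (DiscoverX) binding screen at 1 μM against a panel of 468 purified kinases and mutants. The read-out is binding relative to control.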"}, "[8]": {"target": "Receptor-interacting serine/threonine-protein kinase 1 (Homo sapiens) (UniProt Q13546)", "experiment": "Binding affinity to wild-type human partial length RIPK1 (M1 to K305 residues) expressed in bacterial expression system assessed as residual binding level at 1 uM by Kinomescan method relative to control", "procedure,_shortened": "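KINOMEscan competition binding against a panel of 468 purified kinases/mutants, compound tested at 1 μM; readout is relative binding activity versus control.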"}, "[9]": {"target": "Citron Rho-interacting kinase (Homo sapiens) (UniProt O14578)", "sequence (O14578 whole entry, the tested form may be a part)": "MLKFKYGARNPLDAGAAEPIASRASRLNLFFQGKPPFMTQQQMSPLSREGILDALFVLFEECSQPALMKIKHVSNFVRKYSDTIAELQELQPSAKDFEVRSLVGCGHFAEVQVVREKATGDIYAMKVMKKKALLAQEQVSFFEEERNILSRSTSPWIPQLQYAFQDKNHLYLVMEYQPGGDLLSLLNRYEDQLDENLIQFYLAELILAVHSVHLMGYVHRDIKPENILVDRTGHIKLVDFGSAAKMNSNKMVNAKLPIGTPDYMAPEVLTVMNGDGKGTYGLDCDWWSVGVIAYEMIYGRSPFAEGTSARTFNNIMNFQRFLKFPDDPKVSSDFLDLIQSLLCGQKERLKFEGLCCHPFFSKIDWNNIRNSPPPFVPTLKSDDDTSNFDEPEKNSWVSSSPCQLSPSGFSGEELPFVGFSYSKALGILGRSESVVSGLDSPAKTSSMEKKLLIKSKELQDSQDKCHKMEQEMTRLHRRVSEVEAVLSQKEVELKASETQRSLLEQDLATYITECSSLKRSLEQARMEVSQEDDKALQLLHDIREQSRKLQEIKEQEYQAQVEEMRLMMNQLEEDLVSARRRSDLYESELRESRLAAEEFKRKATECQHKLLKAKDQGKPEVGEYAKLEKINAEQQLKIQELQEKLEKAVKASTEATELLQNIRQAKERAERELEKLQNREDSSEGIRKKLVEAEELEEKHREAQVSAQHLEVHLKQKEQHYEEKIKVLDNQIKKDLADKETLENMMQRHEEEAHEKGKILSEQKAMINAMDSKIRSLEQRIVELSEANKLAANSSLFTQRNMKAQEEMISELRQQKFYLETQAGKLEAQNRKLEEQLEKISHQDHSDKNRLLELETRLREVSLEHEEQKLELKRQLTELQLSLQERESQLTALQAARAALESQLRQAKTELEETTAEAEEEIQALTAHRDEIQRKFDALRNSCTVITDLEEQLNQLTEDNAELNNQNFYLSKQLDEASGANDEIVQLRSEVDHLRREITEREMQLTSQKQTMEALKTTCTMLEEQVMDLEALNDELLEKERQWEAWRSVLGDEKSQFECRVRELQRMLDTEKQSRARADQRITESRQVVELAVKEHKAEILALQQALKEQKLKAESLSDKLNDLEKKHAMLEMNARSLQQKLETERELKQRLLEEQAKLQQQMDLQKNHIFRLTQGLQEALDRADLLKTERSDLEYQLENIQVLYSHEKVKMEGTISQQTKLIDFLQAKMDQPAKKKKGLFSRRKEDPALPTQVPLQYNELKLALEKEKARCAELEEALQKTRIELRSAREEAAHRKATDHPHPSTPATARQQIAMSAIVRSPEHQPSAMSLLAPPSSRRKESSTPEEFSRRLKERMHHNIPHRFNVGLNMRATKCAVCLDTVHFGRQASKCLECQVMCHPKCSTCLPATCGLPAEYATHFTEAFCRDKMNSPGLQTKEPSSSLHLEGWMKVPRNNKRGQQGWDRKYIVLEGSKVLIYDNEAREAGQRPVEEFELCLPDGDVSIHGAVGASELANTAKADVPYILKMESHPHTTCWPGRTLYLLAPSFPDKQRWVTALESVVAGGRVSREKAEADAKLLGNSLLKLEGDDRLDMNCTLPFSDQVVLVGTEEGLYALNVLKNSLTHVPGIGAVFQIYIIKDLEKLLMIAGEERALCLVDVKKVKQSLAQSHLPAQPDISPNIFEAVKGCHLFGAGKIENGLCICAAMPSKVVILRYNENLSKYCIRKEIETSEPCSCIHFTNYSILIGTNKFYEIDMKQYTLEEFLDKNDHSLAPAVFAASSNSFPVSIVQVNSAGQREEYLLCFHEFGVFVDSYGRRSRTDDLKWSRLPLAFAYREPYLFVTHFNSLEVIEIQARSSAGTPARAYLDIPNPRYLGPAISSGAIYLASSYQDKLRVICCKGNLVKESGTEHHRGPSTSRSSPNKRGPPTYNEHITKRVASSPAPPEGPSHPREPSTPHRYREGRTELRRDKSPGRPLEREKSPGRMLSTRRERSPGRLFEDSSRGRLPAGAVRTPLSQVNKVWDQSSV", "experiment": "Binding affinity to wild-type human partial length CIT (M68 to E432 residues) expressed in bacterial expression system assessed as residual binding level at 1 uM by Kinomescan method relative to control", "procedure,_shortened": "as §2"}, "[10]": {"target": "Aurora kinase A (Homo sapiens) (UniProt O14965)", "experiment": "Binding affinity to wild-type human partial length AURKA (E122 to K401 residues) expressed in mammalian expression system assessed as residual binding level at 1 uM by Kinomescan method relative to control", "procedure,_shortened": "as §2"}, "[11]": {"target": "Serine/threonine-protein kinase/endoribonuclease IRE1 (Homo sapiens) (UniProt O75460)", "experiment": "Binding affinity to wild-type human partial length ERN1 (S551 to E852 residues) expressed in mammalian expression system assessed as residual binding level at 1 uM by Kinomescan method relative to control"}, "[12]": {"target": "Dual specificity tyrosine-phosphorylation-regulated kinase 1B (Homo sapiens) (UniProt Q9Y463)", "sequence (Q9Y463 whole entry, looked up, the tested form may be a part)": "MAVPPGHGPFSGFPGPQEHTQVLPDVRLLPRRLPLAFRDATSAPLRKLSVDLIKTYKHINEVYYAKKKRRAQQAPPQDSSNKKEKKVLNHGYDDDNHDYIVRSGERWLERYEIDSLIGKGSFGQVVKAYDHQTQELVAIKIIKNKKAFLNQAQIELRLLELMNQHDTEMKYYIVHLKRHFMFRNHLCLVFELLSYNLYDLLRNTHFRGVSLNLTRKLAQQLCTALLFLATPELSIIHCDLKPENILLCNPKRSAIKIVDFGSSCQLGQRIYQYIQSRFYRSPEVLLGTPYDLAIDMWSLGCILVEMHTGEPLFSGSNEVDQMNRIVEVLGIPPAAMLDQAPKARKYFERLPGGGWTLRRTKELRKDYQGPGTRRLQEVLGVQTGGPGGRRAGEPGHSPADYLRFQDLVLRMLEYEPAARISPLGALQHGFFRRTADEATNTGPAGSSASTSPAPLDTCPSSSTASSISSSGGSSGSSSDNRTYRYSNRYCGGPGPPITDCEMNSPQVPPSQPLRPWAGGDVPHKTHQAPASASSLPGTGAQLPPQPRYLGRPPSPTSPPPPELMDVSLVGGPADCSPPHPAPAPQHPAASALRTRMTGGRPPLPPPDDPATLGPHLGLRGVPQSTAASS", "experiment": "Binding affinity to wild-type human full length DYRK1B (M1 to S629 residues) expressed in bacterial expression system assessed as residual binding level at 1 uM by Kinomescan method relative to control", "procedure,_shortened": "as §1"}, "[13]": {"target": "Cyclin-dependent kinase 11A (Homo sapiens) (UniProt Q9UQ88)", "experiment": "Binding affinity to wild-type human partial length CDC2L2 (D391 to K730 residues) expressed in bacterial expression system assessed as residual binding level at 1 uM by Kinomescan method relative to control"}, "[14]": {"target": "Serine/threonine-protein kinase PAK 3 (Homo sapiens) (UniProt O75914)", "experiment": "Binding affinity to wild-type human full length PAK3 (M1 to R544 residues) expressed in bacterial expression system assessed as residual binding level at 1 uM by Kinomescan method relative to control", "procedure,_shortened": "as §1"}, "[15]": {"target": "Calcium/calmodulin-dependent protein kinase type IV (Homo sapiens) (UniProt Q16566)", "sequence (Q16566 whole entry, the tested form may be a part)": "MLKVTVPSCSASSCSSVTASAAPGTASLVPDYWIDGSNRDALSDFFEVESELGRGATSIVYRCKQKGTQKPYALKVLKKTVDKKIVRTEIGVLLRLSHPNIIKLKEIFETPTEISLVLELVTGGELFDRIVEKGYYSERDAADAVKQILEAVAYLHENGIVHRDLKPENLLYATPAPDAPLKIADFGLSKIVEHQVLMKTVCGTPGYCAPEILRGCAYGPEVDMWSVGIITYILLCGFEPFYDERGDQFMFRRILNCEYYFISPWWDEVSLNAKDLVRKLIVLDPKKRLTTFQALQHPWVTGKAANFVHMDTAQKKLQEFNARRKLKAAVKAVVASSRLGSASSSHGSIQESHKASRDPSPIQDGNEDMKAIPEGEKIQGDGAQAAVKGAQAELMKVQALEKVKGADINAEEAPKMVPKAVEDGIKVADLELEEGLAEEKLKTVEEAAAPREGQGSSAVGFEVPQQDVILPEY", "experiment": "Binding affinity to wild-type human partial length CAMK4 (A22 to A322 residues) expressed in bacterial expression system assessed as residual binding level at 1 uM by Kinomescan method relative to control"}, "[16]": {"target": "Microtubule-associated serine/threonine-protein kinase 1 (Homo sapiens) (UniProt Q9Y2H9)", "experiment": "Binding affinity to wild-type human partial length MAST1 (S346 to V730 residues) expressed in mammalian expression system assessed as residual binding level at 1 uM by Kinomescan method relative to control"}, "[17]": {"target": "Tyrosine-protein kinase Tec (Homo sapiens) (UniProt P42680)", "experiment": "Binding affinity to wild-type human partial length TEC (L341 to D620 residues) expressed in bacterial expression system assessed as residual binding level at 1 uM by Kinomescan method relative to control"}, "[18]": {"target": "Serine/threonine-protein kinase MARK2 (Homo sapiens) (UniProt Q7KZI7)", "experiment": "Binding affinity to wild-type human partial length MARK2 (M1 to R450 residues) expressed in bacterial expression system assessed as residual binding level at 1 uM by Kinomescan method relative to control", "procedure,_shortened": "as §2"}, "[19]": {"target": "Tyrosine-protein kinase Yes (Homo sapiens) (UniProt P07947)", "sequence (P07947 2-543 limits assumed)": "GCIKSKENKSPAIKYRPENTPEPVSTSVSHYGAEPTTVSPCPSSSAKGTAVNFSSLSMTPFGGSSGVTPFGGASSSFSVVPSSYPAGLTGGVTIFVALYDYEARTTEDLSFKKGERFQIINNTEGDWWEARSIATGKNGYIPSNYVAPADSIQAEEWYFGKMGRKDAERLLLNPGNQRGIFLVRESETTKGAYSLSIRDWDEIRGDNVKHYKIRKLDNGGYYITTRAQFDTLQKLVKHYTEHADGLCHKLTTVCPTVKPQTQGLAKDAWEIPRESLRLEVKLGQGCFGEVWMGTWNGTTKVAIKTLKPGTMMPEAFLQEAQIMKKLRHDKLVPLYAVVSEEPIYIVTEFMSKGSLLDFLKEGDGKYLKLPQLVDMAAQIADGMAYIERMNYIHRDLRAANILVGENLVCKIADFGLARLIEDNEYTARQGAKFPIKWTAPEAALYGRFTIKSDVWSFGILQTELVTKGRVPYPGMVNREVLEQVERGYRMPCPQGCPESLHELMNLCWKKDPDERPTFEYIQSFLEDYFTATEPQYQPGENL", "experiment": "Binding affinity to wild-type human partial length YES (T257 to L543 residues) expressed in bacterial expression system assessed as residual binding level at 1 uM by Kinomescan method relative to control"}, "[20]": {"target": "Dual specificity testis-specific protein kinase 1 (Homo sapiens) (UniProt Q15569)", "experiment": "Binding affinity to wild-type human full length TESK1 (R37 to S626 residues) expressed in bacterial expression system assessed as residual binding level at 1 uM by Kinomescan method relative to control", "procedure,_shortened": "as §4"}, "[21]": {"test_system": "Fibroblast growth factor receptor 3 (Homo sapiens), P22607 [G697C]", "experiment": "Binding affinity to human partial length FGFR3 G697C mutant (R442 to S771 residues) expressed in bacterial expression system assessed as residual binding level at 1 uM by Kinomescan method relative to control", "procedure,_shortened": "as §3"}, "[22]": {"target": "T1, Platelet-derived growth factor receptor alpha", "experiment": "Inhibition of PDGF-induced PDGFRalpha autophosphorylation at Y849 residue in human NCI-H1703 cells after 2 hrs in presence of PDGF-AA by Western blot analysis", "format": "cell-based"}}, "note": "Calls of active or inactive are those of the source. The calls are words filed in the database; no cut-off is given here.", "data": [{"compound": "Cc1ccc(NC(=O)c2ccc(CN(CCN(C)C)C(=O)c3cccnc3)cc2)cc1Nc1nccc(-c2cccnc2)n1", "values": [{"measurement": "Activity", "setting": "[1]", "result": 96, "unit": "%"}, {"measurement": "Activity", "setting": "[2]", "result": 94, "unit": "%"}, {"measurement": "inhibition", "setting": "[3]", "result": "Active"}, {"measurement": "inhibition", "setting": "[4]", "result": "Active"}, {"measurement": "Activity", "setting": "[5]", "result": 94, "unit": "%"}, {"measurement": "Activity", "setting": "[6]", "result": 59, "unit": "%"}, {"measurement": "Activity", "setting": "[7]", "result": 100, "unit": "%"}, {"measurement": "Activity", "setting": "[8]", "result": 89, "unit": "%"}, {"measurement": "Activity", "setting": "[9]", "result": 89, "unit": "%"}, {"measurement": "Activity", "setting": "[10]", "result": 74, "unit": "%"}, {"measurement": "Activity", "setting": "[11]", "result": 96, "unit": "%"}, {"measurement": "Activity", "setting": "[12]", "result": 51, "unit": "%"}, {"measurement": "Activity", "setting": "[13]", "result": 96, "unit": "%"}, {"measurement": "Activity", "setting": "[14]", "result": 40, "unit": "%"}, {"measurement": "Activity", "setting": "[15]", "result": 98, "unit": "%"}, {"measurement": "Activity", "setting": "[16]", "result": 100, "unit": "%"}, {"measurement": "Activity", "setting": "[17]", "result": 100, "unit": "%"}, {"measurement": "Activity", "setting": "[18]", "result": 91, "unit": "%"}, {"measurement": "Activity", "setting": "[19]", "result": 100, "unit": "%"}, {"measurement": "Activity", "setting": "[20]", "result": 100, "unit": "%"}, {"measurement": "Activity", "setting": "[21]", "result": 100, "unit": "%"}, {"measurement": "inhibition", "setting": "[22]", "result": "Dose-dependent effect"}]}]}
